Source: PubChem BioAssay (several laboratories)
NR2E3 ag-1 = agonists of human nuclear receptor NR2E3. Q9Y5X4. GST-NR2E3/biotin-RetCOR TR-FRET, 1536-well. inhibition of corepressor binding, % at 4.78 µM. 0.12% of 320,000 active;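 active = percent inhibition above the cutoff of mean plus 3 SD of all tested compounds, set per screening campaign, cut at about 20% in these data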;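 note: 0% = DMSO wells and 100% = biotin wells as full block of FRET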
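Material: NR2E3–RetCOR corepressor complex | Quantity: 1.35 nM GST-tagged NR2E3 final | Schedule: 5 h at 4 °C | Replication: Singlicate compound wells | Reagent: RetCOR corepressor, biotinylated, 7 nM | Controls: Biotin wells as high control, 0.6% DMSO wells as low control | Signal: TR-FRET, Eu(K)-anti-GST donor, streptavidin-D2 acceptor, ex 340, em 617/671 nm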
NR2E3 ag-2 = agonists of human NR2E3 nuclear receptor. Q9Y5X4. CHO-S Gal4-NCOR/VP16-NR2E3 two-hybrid, luciferase. inhibition of corepressor binding, % at 3.98 µM. 0.35% of 360,000 active. AID 602229;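 active = inhibition above the mean of all tested compounds plus 3 SD, cut at about 70% in these data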;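 note: 0% = DMSO with NR2E3 transfected cells and 100% = cells lacking NR2E3 construct; higher means lower luciferase signal from less NR2E3 corepressor binding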
PG9 binder = small molecules binding HIV-1 gp120 antibody PG9; TR-FRET gp120-PG9 antibody binding; inhibition, % at 6.7 µM; 0.43% of 360,000 active; in the data active = inhibition above about 8.5%
NR1D1 modulator = Rev-erb alpha (human) modulation. AID 1259318. 0.79% of 370,000 active. P20393. Rev-erbα–FITC-DNA binding, fluorescence polarization, 90 min. activity, % at 10 µM;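 active = activity above about 14%, limit read from the data; passing the limit was not always enough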;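 note: 0% = DMSO wells with 35 nM protein and 100% = DMSO wells with 750 nM protein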
Target sequence (P20393 whole entry, looked up): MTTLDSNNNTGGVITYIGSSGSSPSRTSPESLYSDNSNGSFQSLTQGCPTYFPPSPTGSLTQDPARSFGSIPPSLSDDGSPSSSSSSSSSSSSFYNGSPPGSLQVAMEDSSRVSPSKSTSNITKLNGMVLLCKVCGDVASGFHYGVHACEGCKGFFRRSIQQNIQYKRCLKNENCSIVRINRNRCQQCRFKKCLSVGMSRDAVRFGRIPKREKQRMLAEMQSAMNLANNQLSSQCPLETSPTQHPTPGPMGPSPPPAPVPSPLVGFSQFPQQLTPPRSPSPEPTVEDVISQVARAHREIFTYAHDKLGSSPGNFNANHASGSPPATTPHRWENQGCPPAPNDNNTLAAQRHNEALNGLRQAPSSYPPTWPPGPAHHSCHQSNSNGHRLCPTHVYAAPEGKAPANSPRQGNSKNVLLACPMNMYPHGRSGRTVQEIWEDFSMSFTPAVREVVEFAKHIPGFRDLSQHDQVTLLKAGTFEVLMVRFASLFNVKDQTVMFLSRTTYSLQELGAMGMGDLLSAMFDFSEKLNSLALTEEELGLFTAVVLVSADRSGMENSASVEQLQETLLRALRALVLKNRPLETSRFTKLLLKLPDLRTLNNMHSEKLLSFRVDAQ
NR1D1 mod conf = Rev-erb alpha (human) modulation, hit confirmation; shares compounds with NR1D1 modulator; activation, % at 25 µM; Rev-erb alpha FITC-DNA binding, fluorescence polarization, 90 min; 61% of 3,000 active;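 active = activation at or above a set limit, or at least 3 SD above the negative control mean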;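 note: 0% = 35 nM protein with DMSO and 100% = 750 nM protein high control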
RORg counter = counter-screen for Rev-erb alpha modulators: RORgamma DNA binding | shares compounds with NR1D1 modulator | 8% of 910 active | purified RORgamma protein-FITC-DNA binding, fluorescence polarization | IC50, µM;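 active = Compounds whose fitted half-maximal concentration for disrupting protein-DNA binding is below 10 micromolar; the record names Rev-erb in its text, so the target is in doubt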
Active calls of the source: *; · = no result shown. An excerpt weighted towards active compounds, which were near 1.4% of everything screened.

SMILES	NR2E3 ag-1	NR2E3 ag-2	PG9 binder	NR1D1 modulator	NR1D1 mod conf	others
CC(=O)O[C@H]1CC2CCC3C(CC[C@@]4(C)C3C[C@H]([N+]3(C)CCCCC3)[C@@H]4OC(C)=O)[C@@]2(C)C[C@@H]1N1CCCCC1 (stereo partly drawn)	·	·	·	-1.9	·
Cc1ccn2c(NC3CCCCC3)c(-c3cccc(SC4CCCCC4)c3)nc2c1	·	6.9	1.1	2.8	·
O=C(Cc1ccccc1F)N1CCC(n2nnc3ncccc32)CC1	·	·	·	-5.6	·
CC1=NCCN1S(=O)(=O)c1c(C(C)C)cc(C(C)C)cc1C(C)C	4.8	-8.4	1.2	44.6*	44.4*	RORg counter=>40
O=C(NCc1ccc(F)cc1)C1CCCN(c2nc3ccsc3c(=O)s2)C1 (stereo not drawn)	-5.3	-8.9	1.4	20.2*	17.1
CCCN1C(=O)S/C(=C/c2ccc(N3CCOCC3)o2)C1=O	-2.1	-0.1	-11.5	47.1*	44.7*	RORg counter=>40
O=c1cccc(-c2cccc3ccccc23)o1	·	·	-0.5	4.6	·
O=C1N(CCCO)CCC12CCC(c1ccccc1)CC2 (stereo not drawn)	·	·	·	-1.7	·
CCCCOc1ncnc2c1[nH]c1ccc(OCC)cc12	-1.0	-13.7	1.3	-13.4	·
CC(=O)c1cc2c(cc1N/C(=N/S(=O)(=O)c1ccc(Br)cc1)c1ccccc1)OCO2	2.4	9.6	0.1	96.8*	16.7
O=C(CSc1ccccc1C(=O)O)Nc1ccc2c(c1)OCO2	4.1	13.6	-0.6	-4.0	·
COC(=O)c1ccc(NC(=O)c2ccc3c(c2)C(=O)N(C)C3=O)cc1	0.3	-4.6	-1.1	52.2*	33.5*	RORg counter=>40
Cc1cc(C)c2cc(C#N)c(SCC(=O)Nc3ccc4c(c3)OCO4)nc2c1	-0.3	-7.6	4.3	62.4*	196.3*	RORg counter=>40
COc1ccc(C=NN=C2c3ccccc3-c3ccccc32)cc1OC	·	-13.1	-1.7	8.8	·
COc1ccccc1CNC(=O)c1c(O)c2cc(OC)c(OC)cc2[nH]c1=O	2.7	11.9	0.2	28.5*	19.2*
CCCCNC(=O)NS(=O)(=O)c1ccc(NC(=O)CSc2ncnc3scc(-c4ccc(C)cc4)c23)cc1	·	·	·	-4.2	·
Cc1cc(OCC(=O)Nc2ccccn2)c2c(C)c(C)c(=O)oc2c1	0.9	-18.3	-1.1	32.5*	1.7
CN1CCS/C1=C/C=C1\SC(=S)N(CC(=O)O)C1=O	-7.8	0.6	-25.0	301.9*	246.3*	RORg counter=>40
COc1ccc(N2CCN(c3cc(C)c4cccc(C)c4n3)CC2)cc1	-1.4	5.6	2.4	-1.0	·
COc1ccc(CNC(=O)C(C#N)c2nc3ccccc3nc2N2CCN(C)CC2)cc1 (stereo not drawn)	-2.1	-1.9	-1.3	-0.7	·
COc1ccc2nc(SCC(=O)Nc3ccc(S(=O)(=O)N4CCCC4)cc3)c(C#N)cc2c1	-1.2	-22.8	-1.7	109.1*	74.0*	RORg counter=>40
CCOC(=O)c1c(-c2ccccc2)csc1NC(=O)c1cc(S(=O)(=O)N2CCOCC2)ccc1C	-1.4	-6.5	-0.5	33.6*	49.4*	RORg counter=>40
COc1nc2ccc(C)cc2cc1-c1noc(-c2cccnc2)n1	-0.3	-23.8	-2.1	34.9*	6.8
COc1ccc(-c2oc3ccccc3c(=O)c2OC(=O)c2ccc(C)cc2)cc1	-1.1	7.2	0.0	21.6*	35.5*	RORg counter=>40
CC(C)Cn1c(SCC(=O)N(C)C2CCS(=O)(=O)C2)nc2cc(Cl)ccc2c1=O (stereo not drawn)	-4.5	-0.2	-2.4	3.5	·
SMILES	NR2E3 ag-1	NR2E3 ag-2	PG9 binder	NR1D1 modulator	NR1D1 mod conf	others
COc1cc(CCC(=O)OCC(=O)NCC2CCCCC2)cc(OC)c1OC	2.9	2.0	-1.3	16.2*	2.7
CN(C)c1ncnc2c1ncn2[C@H]1CN(Cc2cccs2)C[C@@H](CO)O1	·	-39.9	0.2	23.9*	-1.1
Clc1ccccc1NN(Cc1ccccn1)c1ccccc1Cl	·	-11.7	0.6	2.0	·
CC1(Cc2cccc(F)c2)C(=O)Nc2ccc(OC(F)(F)F)cc21 (stereo not drawn)	·	-57.0	-0.2	16.3*	14.7*
CCOC(=O)C1Nc2c(F)cc(C)cc2C2c3ccccc3CC12 (stereo not drawn)	0.5	14.6	-2.6	108.9*	44.0*
CC1CCCCC1NC(=O)COC(=O)c1ccc2ccccc2n1 (stereo not drawn)	-0.2	-11.5	0.5	1.9	·
CC(C)NC(=O)c1cc(C2CCCCN2C(=O)c2ccc(C(C)C)cc2)on1 (stereo not drawn)	·	-20.7	0.7	-3.7	·
CCOC(=O)c1c(-c2ccccc2)csc1NC(=O)c1ccc(S(=O)(=O)N2CC(C)OC(C)C2)cc1 (stereo not drawn)	-0.7	-13.2	-0.3	4.2	·
c1ccc(CCNc2nc3ccccc3n3nnnc23)cc1	-0.4	2.1	1.7	49.1*	30.2*
COc1ccc2c(c1)cc(C(=O)N[C@@H](Cc1ccccc1)C(=O)N[C@@H](C)C(=O)O)n2C	1.2	-33.1	-1.4	28.4*	-6.3
COCCN(C(=O)COC(=O)CNC(=O)c1ccc(C)cc1)c1c(N)n(Cc2ccccc2)c(=O)[nH]c1=O	·	8.3	-1.4	-3.4	·
COc1ccccc1CCC[C@H](CCS(=O)(=O)C(C)C)CC1CCCCC1	·	·	·	2.3	·
O=C(Nc1ccn(CCCNCC2CCCCC2)c(=O)n1)OCc1ccccc1	·	-24.1	-1.1	12.2	·
CCOc1ccc(NS(=O)(=O)c2ccc3c(c2)N(C(C)=O)CC3)cc1	0.2	15.4	0.0	-0.8	·
O=C(CSc1nc2ccccc2nc1N1CCCCC1)N1CCN(C(c2ccccc2)c2ccc(Cl)cc2)CC1 (stereo not drawn)	·	·	·	18.9*	21.0*
COc1ccc(-n2nnnc2SCC(=O)c2cccc(OC)c2)cc1	1.2	-4.8	-1.1	8.8	·
CC1(C)Cc2c(sc3nnn(Cc4ccc(Cl)cc4)c(=O)c23)CO1	2.1	-30.1	-1.8	-0.5	·
COC(=O)c1cc(-c2ccc(C(C)=O)cc2)c(=O)n2c1CCC2	·	·	·	-1.3	·
COc1ccc(-c2cc(-c3ccccc3)nc(SCC(=O)Nc3nccs3)c2C#N)cc1	-2.7	9.6	1.6	78.5*	61.2*	RORg counter=>40
Cc1cc(N2CCN(c3ncccn3)CC2)nc2c(C)cccc12	0.5	-9.3	-1.8	35.0*	5.7
COC(=O)c1cc2c(c3c4cc(F)ccc4n(S(=O)(=O)c4cccc(C)c4)c13)C(=O)N(Cc1ccc(N(C)C)cc1)C2	·	·	-0.7	27.0*	0.6
Cc1c(C)c2ccc(OCC(=O)Nc3cccnc3)c(C)c2oc1=O	-4.8	-27.1	-0.8	1.9	·
COc1cccc(CNc2nc3ccc(C)cc3n3cnnc23)c1	-0.8	-9.9	1.8	26.2*	7.3
O=C(Nc1ccc([N+](=O)[O-])cc1)C(c1ccccc1)c1ccccc1	·	-10.0	-1.5	-3.3	·
